Columns and labels:
[1] = Solubility of the compound in water; assay type: physicochemical; conditions: buffer
[2] = Solubility of the compound in phosphate buffer at pH 3.2; assay type: physicochemical
[3] = target: T1, Gamma-aminobutyric acid receptor subunit alpha-1/beta-2/beta-3/gamma-2 (Rattus norvegicus) (UniProt P18508+P62813+P63079+P63138); assay: Inverse agonist activity at GABA alpha1beta2beta3gamma2 receptor Bzd binding site in Sprague-Dawley rat cerebellar granule cells assessed as decrease in GABA-activated chloride currents at 1 uM by whole-cell patch clamp technique relative to control
In short: (§1)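 Whole-cell patch clamp on cultured rat cerebellar granule cells. Peak, rapidly desensitizing chloride current evoked by 10 μM GABA, recorded with and without test compound. Compounds applied at 1 μM, or at 0.47 μM where solubility limited. Change expressed as percent of the current with GABA alone (E %), mean ± SEM. Student's t-test against GABA alone.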

[4] = Solubility of the compound in ethanol; assay type: physicochemical
[5] = Solubility of the compound in DMSO; assay type: physicochemical
[6] = Drug metabolism assessed as decarboxylated metabolite formation; assay type: ADME
[7] = target: T1, Gamma-aminobutyric acid receptor subunit alpha-1/beta-2/beta-3/gamma-2 (Rattus norvegicus); assay: Agonist activity at GABA alpha1beta2beta3gamma2 receptor Bzd binding site in Sprague-Dawley rat cerebellar granule cells assessed as increase in GABA-activated chloride currents at 1 uM by whole-cell patch clamp technique relative to control; in short: as §1
[8] = target: T1, Gamma-aminobutyric acid receptor subunit alpha-1/beta-2/beta-3/gamma-2 (Rattus norvegicus); assay: Inverse agonist activity at GABA alpha1beta2beta3gamma2 receptor Bzd binding site in Sprague-Dawley rat cerebellar granule cells assessed as decrease in GABA-activated chloride currents at 0.47 uM by whole-cell patch clamp technique relative to control; in short: as §1

SMILES | solubility [1] | solubility [2] | Efficacy [3] [%] | solubility [4] | solubility [5] | Drug metabolism [6] [%ID] | Efficacy [7] [%] | Efficacy [8] [%]
COc1ccc(N2CCN(C(=O)CC3c4ccccc4C(=O)N3c3ccc([N+](=O)[O-])cn3)CC2)cc1.Cl (stereo not given) | Soluble | Soluble | 21 | Soluble | Soluble | – | – | –
CN1CCN(C(=O)OC2c3nccnc3C(=O)N2c2ccc(Cl)cn2)CC1 (stereo not given) [ZOPICLONE] | – | – | – | – | – | 50 | 58 | –
CN1CCN(C(=O)CC2c3ccccc3C(=O)N2c2ccc([N+](=O)[O-])cn2)CC1.Cl (stereo not given) | Soluble | Soluble | – | Soluble | Soluble | – | 34 | –
Cc1ccc(N2CCN(C(=O)CC3c4ccccc4C(=O)N3c3ccc([N+](=O)[O-])cn3)CC2)cc1.Cl (stereo not given) | Soluble | Soluble | – | Soluble | Insoluble | – | – | –
Cl.O=C(CC1c2ccccc2C(=O)N1c1ccc([N+](=O)[O-])cn1)N1CCN(c2ccc(Cl)cc2)CC1 (stereo not given) | Soluble | Soluble | 36 | Soluble | Soluble | – | – | –
Cc1ccc(N2C(=O)c3ccccc3C2CC(=O)N2CCN(C)CC2)nc1.Cl (stereo not given) | Soluble | Soluble | – | Soluble | Soluble | – | 21 | –
CN1CCN(C(=O)CC2c3ccccc3C(=O)N2c2ccc(Cl)cn2)CC1.Cl (stereo not given) | Soluble | Soluble | – | Soluble | Soluble | – | 18 | –
Cl.O=C(CC1c2ccccc2C(=O)N1c1ccc([N+](=O)[O-])cn1)N1CCN(c2ccccc2)CC1 (stereo not given) | Soluble | Soluble | 27 | Soluble | Soluble | – | – | –
CN1CCN(C(=O)CC2c3ccccc3C(=O)N2c2ccccn2)CC1.Cl (stereo not given) | Soluble | Soluble | – | Soluble | Soluble | – | 20 | –
Cl.O=C(CC1c2ccccc2C(=O)N1c1ccc([N+](=O)[O-])cn1)N1CCN(c2ccc(F)cc2)CC1 (stereo not given) | Soluble | Soluble | – | Soluble | Soluble | – | – | –
CN1CCN(C(=O)CC2c3ccccc3C(=O)N2c2ccc(N)cn2)CC1.Cl (stereo not given) | Soluble | Soluble | – | Soluble | Insoluble | – | – | 23
CN1CCN(C(=O)CC2c3ccccc3C(=O)N2c2ccc(Br)cn2)CC1.Cl (stereo not given) | Soluble | Soluble | – | Soluble | Soluble | – | 26 | –

Source: ChEMBL document CHEMBL3864135, “Synthesis and pharmacological evaluation of functionalized isoindolinones on GABA-activated chloride currents in rat cerebellum granule cells in culture” (Bioorg Med Chem Lett, 2016)
